For 22 molecules, IC50 results are on record in ChEMBL document CHEMBL1141042, “Correlation of cytotoxic activity of betulinines and their hydroxy analogues” (Bioorg Med Chem Lett, 2005).

Molecules are shown by their SMILES. A value given as a limit tells only on which side of the number the result lay.

Common to all, as to type: functional, cell-based
The subject of assay [1] is PC-3. Nature of the assay: Concentration required to kill 50 % of human prostate cancer PC3 cells. Put shortly:
(§1)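 MTT assay. Cells at 2500–30,000/well were preincubated 24 h at 37 C, 5% CO2. Fourfold dilutions of compound in 10% DMSO were added, in duplicate, and exposure ran 72 h at 37 C. MTT was then added for 1–4 h, formazan was dissolved in 10% SDS (pH 5.5) overnight, and OD was read at 540 nm. Survival was calculated versus control wells, with IC50 from dose–response curves.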

The test system of assay [2] is HT-29. Nature of the assay: Concentration required to kill 50 % of human colon cancer cell line HT-29. Put shortly:
as §1

Assay [3] relates to CCRF-CEM. Nature of the assay: Concentration required to kill 50 % of human T-lymphoblastic leukemia cell line (CEM). Put shortly:
as §1

Assay [4] concerns K562. Nature of the assay: Concentration required to kill 50 % of human chronic myelogenous leukemia cell line K562. Put shortly: as §1
The test system of assay [5] is K562. Nature of the assay: Concentration required to kill 50 % of human paclitaxel-resistant subline of K562 cells (K-562-Tax). Put shortly:
as §1

Assay [6] relates to SK-MEL-2. Nature of the assay: Concentration required to kill 50 % of human melanoma SK-MEL2 cells. Put shortly:
as §1

[7] abbreviates: Homo sapiens, PC-3, read-out: IC50.
[8] abbreviates: Homo sapiens, HT-29, read-out: IC50.
Where [9] appears, read: Homo sapiens, CCRF-CEM, read-out: IC50.
Where [10] appears, read: Homo sapiens, K562, read-out: IC50.
Setting [11] is: Homo sapiens, SK-MEL-2, read-out: IC50.

As for `CC(C)C1=C2C3CCC4[C@@]5(C)CC[C@H](O)C(C)(C)C5CC[C@@]4(C)[C@]3(C)CC[C@@]2(C(=O)OCc2ccccc2)CC1=O` (some centres not stated), the IC50 in assay [1] (setting [7]) was 37 µM; in assay [2] (setting [8]), 21 µM; in assay [3] (setting [9]) it was 26 µM; in assay [4] (setting [10]) it was 27 µM; in assay [5] (setting [10]), 28 µM; in assay [6] (sk-mel-2) it was 156 uM l-1.
Turning to `COC(=O)[C@@]12CC[C@]3(C)C(CCC4[C@@]5(C)CC[C@H](OC(C)=O)C(C)(C)C5CC[C@]43C)C1=C(C(C)C)C(=O)C2=O` (some centres not stated), the IC50 in assay [1] (setting [7]) was 34 µM; in assay [2] (setting [8]), 33 µM; in assay [3] (setting [9]), 16 µM; in assay [4] (setting [10]), 29 µM; in assay [5] (setting [10]) it was 36 µM; in assay [6] (setting [11]) it was 87 µM.
Take `CC(=O)O[C@H]1CC[C@@]2(C)C(CC[C@]3(C)C2CCC2C4=C(C(C)C)C(=O)C[C@]4(CO)CC[C@]23C)C1(C)C` (some centres not stated): the IC50 in assay [1] (setting [7]) turned out to be 39 µM; in assay [2] (setting [8]), 33 µM; in assay [3] (setting [9]), 28 µM; in assay [4] (setting [10]) it was 37 µM; in assay [5] (setting [10]), 35 µM; in assay [6] (setting [11]) it was 84 µM.
For `CCOC(=O)[C@@]12CC[C@]3(C)C(CCC4[C@@]5(C)CC[C@H](OC(C)=O)C(C)(C)C5CC[C@]43C)C1=C(C(C)C)C(=O)C2` (some centres not stated), the IC50 was 244 uM l-1 in assay [1] (pc-3); 224 uM l-1 in assay [2] (ht-29); 102 uM l-1 in assay [3] (ccrf-cem); 59 µM in assay [4] (setting [10]); 206 uM l-1 in assay [5] (k562); 216 uM l-1 in assay [6] (sk-mel-2).
For `CC(C)C1=C2C3CCC4[C@@]5(C)CC[C@H](O)C(C)(C)C5CC[C@@]4(C)[C@]3(C)CC[C@@]2(C(=O)O)CC1=O` (some centres not stated), the IC50 in assay [1] (setting [7]) was found to be 40 µM; in assay [2] (setting [8]) it was 33 µM; in assay [3] (setting [9]), 29 µM; in assay [4] (setting [10]), 30 µM; in assay [5] (setting [10]), 34 µM; in assay [6] (sk-mel-2), 160 uM l-1.
As for `COC(=O)[C@@]12CC[C@]3(C)C(CCC4[C@@]5(C)CC[C@H](O)C(C)(C)C5CC[C@]43C)C1=C(C(C)C)C(=O)C2` (some centres not stated), the IC50 in assay [1] (setting [7]) was found to be 38 µM; in assay [2] (setting [8]), 38 µM; in assay [3] (setting [9]), 26 µM; in assay [4] (setting [10]), 38 µM; in assay [5] (setting [10]), 36 µM; in assay [6] (setting [11]), 80 µM.
Take `CC(=O)OC[C@@]1(C(=O)O)CC[C@]2(C)C(CCC3[C@@]4(C)CC[C@H](OC(=O)CCl)C(C)(C)C4CC[C@]32C)C1=O` (some centres not stated): the IC50 in assay [1] (setting [7]) stood at 2.3 µM; in assay [2] (setting [8]) it was 3.6 µM; in assay [3] (setting [9]), 1 µM; in assay [4] (setting [10]), 0.2 µM; in assay [5] (setting [10]), 0.4 µM; in assay [6] (setting [11]), 1.3 µM.
Consider `C=C1CC[C@]2(C)C(CCC3[C@@]4(C)CC[C@H](OC(C)=O)C(C)(C)C4CC[C@]32C)C1=O` (some centres not stated), for which the IC50 in assay [1] (pc-3) was 143 uM l-1; in assay [2] (ht-29) it was 129 uM l-1; in assay [3] (ccrf-cem), over 250 uM l-1; in assay [4] (setting [10]) it was 0.4 µM; in assay [5] (setting [10]) it was 1.1 µM; in assay [6] (setting [11]) it was 2.1 µM.
Regarding `CC(=O)OC[C@@]12CC[C@]3(C)C(CCC4[C@@]5(C)CC[C@H](OC(=O)CCl)C(C)(C)C5CC[C@]43C)C1=C(C(C)C)C(=O)OC2=O` (some centres not stated), the IC50 in assay [1] (pc-3) is 250 uM l-1; in assay [2] (ht-29), 216 uM l-1; in assay [3] (ccrf-cem), 162 uM l-1; in assay [4] (k562) it was 181 uM l-1; in assay [5] (k562) it was 220 uM l-1; in assay [6] (sk-mel-2) it was 121 uM l-1.
In the case of `CC(C)C1=C2C3CCC4[C@@]5(C)CC[C@H](O)C(C)(C)C5CC[C@@]4(C)[C@]3(C)CC[C@@]2(CO)CC1=O` (some centres not stated), the IC50 in assay [1] (pc-3), in assay [2] (ht-29), in assay [3] (ccrf-cem), in assay [4] (k562), in assay [5] (k562) and in assay [6] (sk-mel-2) was over 250 uM l-1 throughout.
As to `CC(=O)OC[C@@]12CC[C@]3(C)C(CCC4[C@@]5(C)CC[C@H](OC(=O)CCl)C(C)(C)C5CC[C@]43C)C1=C(C(C)C)C(=O)C2` (some centres not stated), the IC50 in assay [1] (pc-3) is 242 uM l-1; in assay [2] (ht-29), 110 uM l-1; in assay [3] (setting [9]), 44 µM; in assay [4] (k562), 110 uM l-1; in assay [5] (setting [10]), 97 µM; in assay [6] (sk-mel-2), 229 uM l-1.
Regarding `CC(=O)O[C@H]1CC[C@@]2(C)C(CC[C@]3(C)C2CCC2C4=C(C(C)C)C(=O)C[C@]4(C(=O)OCc4ccccc4)CC[C@]23C)C1(C)C` (some centres not stated), the IC50 in assay [1] (pc-3) came to 250 uM l-1; in assay [2] (ht-29), 250 uM l-1; in assay [3] (ccrf-cem) it was 250 uM l-1; in assay [4] (k562), 245 uM l-1; in assay [5] (k562), 250 uM l-1; in assay [6] (sk-mel-2), 250 uM l-1.
Consider `CCOC(=O)[C@@]12CC[C@]3(C)C(CCC4[C@@]5(C)CC[C@H](OC(C)=O)C(C)(C)C5CC[C@]43C)C1=C(C(C)C)C(=O)C2=O` (some centres not stated), for which the IC50 amounted to 87 µM in assay [1] (setting [7]); 93 µM in assay [2] (setting [8]); 38 µM in assay [3] (setting [9]); 59 µM in assay [4] (setting [10]); 130 uM l-1 in assay [5] (k562); 148 uM l-1 in assay [6] (sk-mel-2).
Turning to `CC(=O)OC[C@@]12CC[C@]3(C)C(CCC4[C@@]5(C)CC[C@H](OC(C)=O)C(C)(C)C5CC[C@]43C)C1=C(C(C)C)C(=O)C2` (some centres not stated), the IC50 in assay [1] (pc-3), in assay [2] (ht-29), in assay [3] (ccrf-cem), in assay [4] (k562), in assay [5] (k562) and in assay [6] (sk-mel-2) was over 250 uM l-1 each time.
As to `CC(=O)OC[C@@]12CC[C@]3(C)C(CCC4[C@@]5(C)CC[C@H](OC(=O)CCl)C(C)(C)C5CC[C@]43C)C1=C(C(C)C)C(=O)C2=O` (some centres not stated), the IC50 in assay [1] (pc-3) is listed as 208 uM l-1; in assay [2] (ht-29) it was over 250 uM l-1; in assay [3] (ccrf-cem), 242 uM l-1; in assay [4] (k562) it was 231 uM l-1; in assay [5] (k562), over 250 uM l-1; in assay [6] (sk-mel-2), 170 uM l-1.
As for `CCOC(=O)[C@@]12CC[C@]3(C)C(CCC4[C@@]5(C)CC[C@H](O)C(C)(C)C5CC[C@]43C)C1=C(C(C)C)C(=O)C2` (some centres not stated), the IC50 in assay [1] (setting [7]) was determined as 33 µM; in assay [2] (setting [8]), 13 µM; in assay [3] (setting [9]), 18 µM; in assay [4] (setting [10]), 17 µM; in assay [5] (setting [10]), 19 µM; in assay [6] (setting [11]), 80 µM.
`COC(=O)[C@@]12CC[C@]3(C)C(CCC4[C@@]5(C)CC[C@H](O)C(C)(C)C5CC[C@]43C)C1=C(C(C)C)C(=O)C2=O` (some centres not stated): the IC50 in assay [1] (setting [7]) turned out to be 72 µM; in assay [2] (setting [8]), 54 µM; in assay [3] (setting [9]) it was 44 µM; in assay [4] (setting [10]) it was 35 µM; in assay [5] (setting [10]) it was 46 µM; in assay [6] (sk-mel-2) it was 138 uM l-1.
As for `COC(=O)[C@@]12CC[C@]3(C)C(CCC4[C@@]5(C)CC[C@H](OC(C)=O)C(C)(C)C5CC[C@]43C)C1=C(C(C)C)C(=O)C2` (some centres not stated), the IC50 in assay [1] (pc-3) amounted to 246 uM l-1; in assay [2] (ht-29) it was 149 uM l-1; in assay [3] (setting [9]), 44 µM; in assay [4] (setting [10]), 34 µM; in assay [5] (setting [10]), 96 µM; in assay [6] (sk-mel-2) it was 165 uM l-1.
As to `CCOC(=O)[C@@]12CC[C@]3(C)C(CCC4[C@@]5(C)CC[C@H](O)C(C)(C)C5CC[C@]43C)C1=C(C(C)C)C(=O)C2=O` (some centres not stated), the IC50 came to 165 uM l-1 in assay [1] (pc-3); 176 uM l-1 in assay [2] (ht-29); 210 uM l-1 in assay [3] (ccrf-cem); 239 uM l-1 in assay [4] (k562); 85 µM in assay [5] (setting [10]); 140 uM l-1 in assay [6] (sk-mel-2).
Take `CC(=O)OC[C@@]12CC[C@]3(C)C(CCC4[C@@]5(C)CC[C@H](O)C(C)(C)C5CC[C@]43C)C1=C(C(C)C)C(=O)C2` (some centres not stated): the IC50 was 163 uM l-1 in assay [1] (pc-3); 93 µM in assay [2] (setting [8]); 250 uM l-1 in assay [3] (ccrf-cem); 39 µM in assay [4] (setting [10]); 59 µM in assay [5] (setting [10]); 85 µM in assay [6] (setting [11]).
On to `CC(=O)O[C@H]1CC[C@@]2(C)C(CC[C@]3(C)C2CCC2C4=C(C(C)C)C(=O)C[C@]4(C(=O)O)CC[C@]23C)C1(C)C` (some centres not stated), for which the IC50 was 117 uM l-1 in assay [1] (pc-3); 149 uM l-1 in assay [2] (ht-29); over 250 uM l-1 in assay [3] (ccrf-cem); over 250 uM l-1 in assay [4] (k562); over 250 uM l-1 in assay [5] (k562); 128 uM l-1 in assay [6] (sk-mel-2).
`C=C(C)[C@@H]1CC[C@]2(CO)CC[C@]3(C)[C@H](CC[C@@H]4[C@@]5(C)CC[C@H](O)C(C)(C)[C@@H]5CC[C@]43C)[C@@H]12` [BETULIN]: the IC50 in assay [1] (pc-3), in assay [2] (ht-29), in assay [3] (ccrf-cem), in assay [4] (k562), in assay [5] (k562) and in assay [6] (sk-mel-2) was over 250 uM l-1 throughout.
